Article PMC3086141 (Circulation. Cardiovascular interventions, 2011)

How the values were obtained:
[1] = PCI patients; bolus of 1.0 mg/kg followed by infusion of 2.5 mg/kg/h; cited from earlier work
[2] = Quantification of bivalirudin concentration in plasma of PCI patients; type: in vivo; conditions: both, human, iv, Residual plasma drug levels two hours after discontinuation of infusion, 2 h POST, LC/MS/MS
Method in brief: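 Test compound given to 22 PCI patients as an IV bolus followed by continuous infusion. Plasma sampled at baseline, about 5 min post-bolus, 30 min into infusion (or at PCI end if earlier), and 5 min, 15 min and 2 h after infusion stopped. Levels measured by LC/MS/MS with a […] detection threshold. Data given as mean ± SD.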

## CC[C@H](C)[C@H](NC(=O)[C@H](CCC(=O)O)NC(=O)[C@H](CCC(=O)O)NC(=O)[C@H](Cc1ccccc1)NC(=O)[C@H](CC(=O)O)NC(=O)CNC(=O)[C@H](CC(N)=O)NC(=O)CNC(=O)CNC(=O)CNC(=O)CNC(=O)[C@@H]1CCCN1C(=O)[C@H](CCCNC(=N)N)NC(=O)[C@@H]1CCCN1C(=O)[C@H](N)Cc1ccccc1)C(=O)N1CCC[C@H]1C(=O)N[C@@H](CCC(=O)O)C(=O)N[C@@H](CCC(=O)O)C(=O)N[C@@H](Cc1ccc(O)cc1)C(=O)N[C@@H](CC(C)C)C(=O)O [bivalirudin]
[1]
  Mean steady-state bivalirudin plasma levels, original dosage: 5.6 µM
  Terminal half-life, original dosage: 25 min
[2]
  level at time molar: 200 nM
